Bioassay records from PubChem BioAssay.
Hits are enriched below; roughly 2.9% of the tested compounds scored in any of these assays.
Jurkat tox 60K = reduces viability or proliferation of Jurkat cells; Jurkat E6.1 viability, ATP luminescence, 48 h; inhibition, % at 4 µM; hit rate 1.2% among 56,000;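 active = inhibition above the mean inhibition of all tested compounds plus 3 SD, cut at about 28% in these data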
RORA act = activates the human nuclear receptor RORA. P35398. hit rate 1.5% among 65,000. CHO-K1 Gal4-RORA LBD luciferase reporter, luminescence; percent increase over mock-subtracted basal signal. activation, % at 10 µM. AID 560;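 active = activation above the mean of all tested compounds plus 3 SD, cut at about 49% in these data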
MT1-MMP txn act = activates MT1-MMP transcription. HT1080 MT1-MMP promoter luciferase reporter, luminescence, overnight; active compounds read high. activation factor at 10 µM. hit rate 0.16% among 86,000. AID 750;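 active = activation factor of at least 2 for MT1-MMP transcription at 10 µM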
HEK293 NFkB inh = lowers PMA/ionomycin-induced NF-kB signal in HEK293 cells. HEK-293 NF-kB luciferase reporter, luminescence. inhibition, % at 3 µM. hit rate 0.21% among 62,000;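 active = inhibition above the mean of all tested compounds plus 3 SD, cut at about 40% in these data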
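Timing: 1 h pretreatment, 16 h stimulation, 37 °C; system: HEK-293 cells with stable firefly luciferase reporter driven by four HIV NF-kB elements; doses: 3 µM once, 0.30% DMSO; measured by: luciferase luminescence; control set: DMSO and 10 µM reference inhibitor; repeats: single test; reagent: PMA plus ionomycin mix as NF-kB-activating stimulus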
SF-1 act = activators of human nuclear receptor SF-1 | hit rate 1.9% among 65,000 | Q13285 | activation, % at 10 µM | AID 522 | CHO-K1 Gal4-SF-1 LBD luciferase reporter; % increase over DMSO SF-1-specific signal;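 active = activation above the mean activation of all tested compounds plus 3 SD, cut at about 50% in these data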
Target sequence (Q13285 whole entry, looked up, the tested form may be a part): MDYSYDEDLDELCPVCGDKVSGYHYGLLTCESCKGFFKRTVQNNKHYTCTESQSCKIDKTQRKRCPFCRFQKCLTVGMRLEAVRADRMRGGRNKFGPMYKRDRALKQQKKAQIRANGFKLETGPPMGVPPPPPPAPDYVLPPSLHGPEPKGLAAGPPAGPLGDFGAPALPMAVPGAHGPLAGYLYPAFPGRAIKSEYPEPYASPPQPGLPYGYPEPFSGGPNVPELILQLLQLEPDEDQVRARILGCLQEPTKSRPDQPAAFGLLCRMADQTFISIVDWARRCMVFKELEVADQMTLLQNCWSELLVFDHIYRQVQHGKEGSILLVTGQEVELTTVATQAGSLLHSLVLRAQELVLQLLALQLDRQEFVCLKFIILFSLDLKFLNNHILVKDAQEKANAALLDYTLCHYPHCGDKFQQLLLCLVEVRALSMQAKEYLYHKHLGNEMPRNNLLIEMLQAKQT
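Test system: transient Gal4-SF-1 LBD reporter, CHO-K1; Amount: 4,000 CHO-K1 cells per well; Doses: 10 µM only; Timing: compound exposure 20 h at 37 °C; Signal: luciferase light emission; Read-out basis: percent activation relative to DMSO median and mock-transfected background; Control set: DMSO negative control and −SF1 background wells; Replicates: one test per compound.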
Numbers stand for hits; - = inactive; . = not tested or not shown.

SMILES | Jurkat tox 60K | RORA act | MT1-MMP txn act | HEK293 NFkB inh | SF-1 act
Nc1cc(C2CCCC2)nn1-c1ccccc1 | . | 61.6 | - | - | -
O=C(Nc1ccc(-c2nc3ccccc3[nH]2)cc1)C1CCCO1 (centres undefined) | - | - | - | - | -
CN(C)c1ccc(/C=C2\C(=O)N(c3ccc([N+](=O)[O-])cc3)N=C2N2CCOCC2)cc1 | . | . | - | . | .
COC(=O)[C@@]1(Cc2ccccc2)[C@H]2c3cc(C(=O)N(C)C)n(Cc4c(CO)[nH]cc(C)c4=O)c3C[C@H]2CN1C(=O)c1ccccc1 | . | . | - | . | .
CCOc1ccc(C(=O)Nc2cccc(C)n2)cc1 | - | - | - | - | -
Nc1ccc(N2CCCCCC2)cc1 | 37 | - | - | - | -
COC(=O)c1ccc(CN(c2ccc(C)cc2)S(=O)(=O)c2ccc3c(c2)OCCO3)o1 | - | - | - | - | -
Cc1cccc2cc3c(N)c(C(=O)N4CCOCC4)sc3nc12 | 76 | - | - | - | -
Cc1ccc2nc(-c3ccccc3Cl)cc(C(=O)Nc3cc(C)on3)c2c1 | - | - | - | - | -
Cc1[nH]c2ccc(F)cc2c(=O)c1SC(F)(F)C(F)C(F)(F)F (centres undefined) | . | - | - | . | -
c1ccc2sc(-c3ccc4c(c3)OCO4)nc2c1 | - | - | - | - | -
OCc1nc2ccccc2n1CCCOc1ccc(Br)cc1 | - | - | - | - | -
Cn1nc(-c2ccccc2F)c2cc(C(=O)Nc3ccc4c(c3)OCCO4)sc21 | . | . | - | . | .
CCC(C)n1c(C)nc2c(c1=O)c1nc3ccccc3nc1n2CCC1=CCCCC1 (centres undefined) | . | . | - | . | .
CCOC(=O)c1[nH]c2cc(OC)c(OC)cc2c1N | . | . | - | . | .
CC1CCN(C(=O)c2cc(-c3ccccc3O)on2)CC1 | - | 63.8 | - | - | 99.1
O=C(Nc1ccc(N2CCOCC2)cc1)c1cc2ccccc2o1 | - | 74.3 | - | - | -
O=C(Cc1coc2ccc3ccccc3c12)N1CCc2ccccc21 | . | . | - | . | .
COc1ccc(-c2cc(C(=O)Nc3cc(C)nn3-c3ccccc3)no2)cc1 | . | . | - | . | .
O=C(c1cc(-c2ccc(Cl)c(Cl)c2)on1)N1CCCCC1 | - | 92.4 | - | - | -
Cc1cc(OCC(=O)N2CCCC2)ccc1Cl | - | - | - | - | 51
COc1cccc2c(=O)c(SC(F)(F)C(F)C(F)(F)F)c(C)[nH]c12 (centres undefined) | . | - | - | . | 50.7
O=C(c1cc(-c2ccc(Cl)c(Cl)c2)on1)N1CCN(c2ccccc2)CC1 | - | - | - | - | -
CC(C)(C)NC(=O)C(c1ccc(I)cc1)N(CCN1CCOCC1)C(=O)CCCNC(=O)c1ccccc1 (centres undefined) | . | . | - | . | .
COc1ccccc1-c1cc(C(=O)Nc2cc(C)nn2-c2ccccc2)no1 | 89 | - | - | - | -
SMILES | Jurkat tox 60K | RORA act | MT1-MMP txn act | HEK293 NFkB inh | SF-1 act
O=C(NCc1ccc(F)cc1)c1cc2n(n1)C(C(F)(F)F)CC(C1CC1)N2 (centres undefined) | - | 64 | - | - | -
O=C(OCc1cc(Cl)ccc1OC(F)F)c1cc(S(=O)(=O)O)ccc1O | - | - | - | - | -
Cc1nnc(NC(=O)c2cc3n(n2)C(C(F)(F)F)CC(C2CC2)N3)s1 (centres undefined) | - | - | - | - | -
Cc1nc(NC(=O)c2ccc(Br)s2)sc1C(=O)N(C)C | - | 70 | - | - | 107
COc1ccccc1-c1cc(C(=O)NC(C)C)no1 | - | - | - | - | 69
COC(=O)[C@@]1(Cc2ccc(F)cc2)[C@H]2c3cc(C(=O)N(C)C)n(Cc4ccc(O)c(OC)c4)c3C[C@H]2CN1C(=O)c1ccccc1 | . | . | - | . | .
CCC1=C(OC(=O)N(CC)CC)N2C(=O)OC(=NCCc3c[nH]c4ccccc34)[C@]2(Cc2ccccc2)[C@H]2C1=CC[C@H]1C(=O)N(CC)C(=O)[C@H]12 | . | . | - | . | .
O=C(c1cc(-c2ccccc2)on1)N1CCCC1 | - | - | - | - | 56.7
O=C(c1cc(-c2ccc(O)cc2)on1)N1CCc2ccccc2C1 | 44.8 | - | - | - | -
Cc1nc2ccc(Cl)cc2nc(C)/c1=N\O | - | - | - | - | 52.5
Cc1ccc2nc(C)/c(=N\O)c(C)nc2c1 | . | . | - | . | .
CCNc1nc2c(c(=O)n(C)c(=O)n2C)n1Cc1ccc(Cl)cc1 | 57.5 | - | . | - | -
O=C(c1cc(-c2ccccc2O)on1)N1CCc2ccccc2C1 | - | - | - | - | -
Cn1c(N2CCOCC2)nc(-c2ccccc2)c1-c1ccccc1 | - | - | - | - | -
O=C(NCc1ccc2c(c1)OCO2)c1cc2n(n1)C(C(F)(F)F)CC(c1ccc3c(c1)OCO3)N2 (centres undefined) | - | - | . | - | -
